Screening results (PubChem BioAssay)
Runt-CBFb FRET: inhibitors of RUNX1 Runt–CBFb binding, primary screen, biochemical, FRET, Cerulean-Runt, Venus-CBFb, uHTS. Runt-related transcription factor 1 (Homo sapiens) + Core-binding factor subunit beta …. Cerulean-Runt/Venus-CBFb FRET ratio 530/480, 1 h. inhibition, % at 20 µM. actives 0.46% (n = 220,000);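 active = inhibition over about 50% at 20 µM in the single-dose screen, limit read from the data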;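 also: 0% = DMSO wells and 100% = excess unlabeled CBFb competitor control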
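Measured by: fluorescence energy transfer, 422 nm excitation, 530/480 nm emission; test system: Cerulean-tagged RUNX1 Runt domain (FRET donor) fusion protein; buffer or medium: Tris pH 7.5 buffer with BSA; compound: one dose, 20 µM compound, 1% DMSO; times: two 1 h room-temperature incubations shielded from light; benchmarks: unlabeled CBFb 5 µM, positive control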
Runt-SMMHC FRET: inhibitors of RUNX1 Runt–CBFb-SMMHC binding, primary screen, biochemical, FRET, Cerulean-Runt, Venus-CBFb-SMMHC, uHTS; inhibition, % at 20 µM; Cerulean-Runt/Venus-CBFb-SMMHC FRET ratio 530/480, 1 h; actives 0.74% (n = 220,000); Runt-related transcription factor 1 (Homo sapiens) + Core-binding factor subunit beta …;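 active = mean inhibition across duplicate retests at 20 µM reaching about 50%, limit read from the data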;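 also: 0% = DMSO wells and 100% = wells with excess untagged CBFb-SMMHC; inhibitors lower the FRET ratio by blocking Runt binding to CBFb-SMMHC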
Hck Nef HTS: inhibitors of Nef-activated human Hck kinase, primary screen, biochemical, Z-Lyte FRET, 384-well, Hck-YEEI; inhibition, % at 20 µM; Recombinant Hck-YEEI plus Nef, Z-Lyte FRET kinase assay; Tyrosine-protein kinase HCK (Homo sapiens), P08631; actives 0.68% (n = 220,000); AID 463187, 2010;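 active = Hck-Nef kinase inhibition above about 50%, limit read from the data; inactive = inhibition below that limit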;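 also: 0% = DMSO with Hck plus Nef and 100% = Hck alone without Nef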
Target sequence (P08631 whole entry, looked up): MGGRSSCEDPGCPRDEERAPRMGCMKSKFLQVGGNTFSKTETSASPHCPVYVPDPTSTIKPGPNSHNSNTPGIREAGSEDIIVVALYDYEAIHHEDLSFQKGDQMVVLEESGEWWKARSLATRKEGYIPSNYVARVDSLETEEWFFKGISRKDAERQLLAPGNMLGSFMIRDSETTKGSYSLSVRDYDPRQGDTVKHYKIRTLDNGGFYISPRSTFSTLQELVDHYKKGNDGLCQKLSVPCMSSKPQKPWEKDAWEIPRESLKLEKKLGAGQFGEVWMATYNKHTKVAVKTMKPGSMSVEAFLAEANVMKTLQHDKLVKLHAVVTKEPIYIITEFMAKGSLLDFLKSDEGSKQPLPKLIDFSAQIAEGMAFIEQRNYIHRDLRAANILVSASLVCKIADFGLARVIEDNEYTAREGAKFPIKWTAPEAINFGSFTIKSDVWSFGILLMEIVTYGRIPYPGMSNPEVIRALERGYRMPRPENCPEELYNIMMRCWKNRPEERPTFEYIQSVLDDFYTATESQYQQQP
PERK inh: block of dimerizer-induced PERK translation repression, primary screen, PERK inhibitor project, CHO PERK-DD cells, SEAP luminescence, HTS; AID 1416, 2008; actives 0.17% (n = 220,000); CHO PERK-DD fusion, SEAP luminescence translation reporter; Eukaryotic translation initiation factor 2-alpha kinase 3 (Homo sapiens), Q9NZJ5; inhibition, % at 5.6 µM;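 active = inhibition above the mean inhibition of all tested compounds plus 3 SD, set separately per screening campaign, cut at about 2.9% in these data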;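 also: PERK kinase domain activated by AP20187 dimerizer at 100 nM; 0% = DMSO with dimerizer and 100% = rapamycin at 8.4 µM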
eIF4E 4G PPI: eIF4E–eIF4G protein interaction inhibitors, primary screen, biochemical, uHTS, TR-FRET, eIF4GI fragment. TR-FRET eIF4E-eIF4GI(517-606) binding, 2 h. actives 0.37% (n = 220,000). AID 782, 2007. inhibition, % at 21.7 µM;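 active = inhibition above about 30%, limit read from the data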;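 also: 0% = full FRET control wells and 100% = background wells lacking eIF4GI fragment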
RanGTP-Impb inh: inhibitors of RanGTP-importin-beta interaction, primary screen, biochemical, FRET, CFP-Ran, YFP-importin-beta, homogeneous; Ran GTPase (GTP-bound) - importin-beta complex; actives 1.1% (n = 300,000); inhibition, % (concentration not given with the values); AID 2216, 2009; cell-free CFP-Ran/YFP-importin-beta FRET ratio;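 active = more than half of the replicate wells show a fall in the fluorescence ratio signal beyond about 16%, limit read from the data, passing the limit was not always enough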;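 also: 0% = DMSO wells and 100% = Ran loaded with GDP instead of GTP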
* hit, by the source's call; ? = inconclusive; . = no result given; + = active, no number. Hits are enriched below; roughly 2.2% of the tested compounds scored in any of these assays.

SMILES	Runt-CBFb FRET	Runt-SMMHC FRET	Hck Nef HTS	PERK inh	eIF4E 4G PPI	RanGTP-Impb inh
CN(C)Cc1c(O)ccc2cc(-c3nc4ccccc4n3C)c(=O)oc12	.	.	.	.	.	132*
CCCCNC(=O)COC(=O)c1ccccc1F	1	-6	25	1	-6	3
Cc1ccnc(NC(=O)c2ccc(COc3c(F)c(F)cc(F)c3F)o2)c1	.	.	.	.	.	0
COCCn1c(N)c(C(=O)Nc2sc3c(c2C(=O)OC)CCCC3)c2nc3ccccc3nc21	87*	32	0	0	7	1
C=CCNC(=O)CSc1nc2cc(C(=O)OCC)ccc2n1CC	0	-5	-4	-1	4	6
O=C(O)c1cc(-c2ccccc2)n(-c2ccc(F)cc2)n1	.	.	.	.	.	1
O=C(NC1CC1)c1ccc(CS(=O)c2ccc(Br)cc2)o1 (stereo not drawn)	.	.	.	.	.	0
O=c1c2ccccc2nc2ccc(NCc3ccco3)nn12	2	7	3	0	8	-4
COCCCn1c(=NC(=O)c2ccc3c(c2)OCO3)c(C#N)cc2c(=O)n3cccc(C)c3nc21	127*	155*	.	.	.	.
COc1ccc(N=c2oc3ccccc3cc2C(=O)Nc2ccccn2)cc1OC	.	.	26	1	-3	6
COc1nc(N)c(S(=O)(=O)c2ccccc2C)cc1C#N	20	60*	1	0	.	5
Cc1ccc(S(=O)(=O)Nc2cccc(Cl)c2)cc1NC(=O)c1cccnc1	-1	1	24	0	2	62*
Cc1csc(SCC(=O)O)n1	114*	9	3	1	-2	2
O=C(N/N=C\C=C\c1ccc2c(c1)OCO2)C1COc2cc3ccccc3cc2O1 (stereo not drawn)	1	2	4	1	-17	19*
Cc1cc(C)c(C#N)c(Sc2ccc(N)cc2)n1	1	2	2	1	11	2
CCOCCCn1c(=NC(C)=O)c(C(=O)OCC)cc2c(=O)n3ccccc3nc21	52*	63*	119*	0	-2	77*
O=c1cc(N2CCCC2)[nH]c(=O)n1-c1ccc(Cl)cc1	-88	1	4	0	3	59*
CCCCn1c(-c2cccs2)nc2oc3ccccc3c(=O)c2c1=O	-3	0	10	0	10	5
CS(=O)(=O)N(CC(=O)NCc1ccc2c(c1)OCO2)c1cccc(Cl)c1	-1	-2	10	-1	-1	-1
COC(=O)CCN1CCC(C(N)=O)CC1	2	0	0	0	2	?
CCN1CCN(C(=S)c2ccc(Cl)cc2)CC1	38	30	0	-1	0	1
CCOc1ccc(/C=C2/SC(=S)N(C(C(=O)O)c3ccccc3)C2=O)cc1OCC (stereo not drawn)	-40	-121	62*	2	-3	.
N=c1c(S(=O)(=O)c2ccccc2)cc2c(=O)n3ccccc3nc2n1Cc1cccnc1	.	.	.	.	.	122*
O=C1NC(c2ccccc2O)Nc2ccccc21 (stereo not drawn)	.	.	.	.	.	3
COc1cc(OC)c(C(=O)N(CCc2ccccc2)Cc2ccccc2)cc1OC	.	.	.	.	.	1
SMILES	Runt-CBFb FRET	Runt-SMMHC FRET	Hck Nef HTS	PERK inh	eIF4E 4G PPI	RanGTP-Impb inh
O=C(CC(=O)Nc1cccc(F)c1)Nc1cccc(F)c1	.	.	.	.	.	-1
COc1ccc(N=CC=C2OC(C)(C)C(C)(C)O2)cc1OC	4	-4	15	-2	0	15*
O=C(O)c1cc(-c2ccco2)nn1-c1ccc(Cl)cc1	28	14	35	1	31*	6
O=c1cc(N2CCCCCC2)[nH]c(=O)n1-c1ccc(Cl)cc1	0	-4	9	1	0	129*
CN(C)CCCn1c(N)c(S(=O)(=O)c2ccccc2)c2nc3ccccc3nc21	8	15	85*	-2	-6	1
CC(=O)N1CC2(C)CN(C(C)=O)CC(C)(C1)C2	2	3	7	2	3	-4
C=CCN1C(=O)/C(=C2/Sc3ccccc3N2CCCS(=O)(=O)O)SC1=S	66*	65*	6	1	6	45*
O=C(CCN1C(=O)/C(=C/c2ccc(Cl)cc2)SC1=S)Nc1cccc(C(=O)O)c1	.	.	.	.	.	1
CC1Cc2ccccc2N1C(=O)COC(=O)Cn1nnc(-c2ccccc2)n1 (stereo not drawn)	0	2	1	0	-7	-3
CC(C)(O)c1nnn(-c2ccccc2)c1C(F)(F)F	-2	-3	2	1	-1	?
O=C(O)CSC(C(=O)Nc1ccc(Br)cc1)c1ccc(Cl)cc1 (stereo not drawn)	-1	-3	-6	0	0	?
N#Cc1cc2c(=O)n3ccccc3nc2n(-c2ccccc2Cl)c1=O	3	90*	+	1	-2	136*
COc1ccc(-c2nc3ccccc3[nH]2)cc1	1	-3	-1	1	13	7
CNCC(=O)N(CC(C)C)c1c(N)n(CC(C)C)c(=O)[nH]c1=O	8	56*	2	0	2	2
N#Cc1cc2c(=O)n3ccccc3nc2n(CCN2CCOCC2)c1=O	103*	143*	.	.	.	.
O=c1cc(N2CCC3(CC2)OCCO3)[nH]c(=O)n1C1CCCCC1	1	4	2	1	1	2
CCOc1cc(N2CCOCC2)c(OCC)cc1NC(=O)c1ccccc1C	0	0	8	1	1	0
Cc1ccc(S(=O)(=O)N2CCCC2CNC(=O)C(=O)Nc2ccc(F)cc2)cc1 (stereo not drawn)	.	.	.	.	.	31*
